Fam108B counter: Fam108B inhibition, counter-screen for RBBP9 inhibitors; 0.33% of 300,000 active; AID 1947; recombinant Fam108B, FP-Rh probe fluorescence polarization; inhibition, % at 9.51 µM;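 active means inhibition above the screen mean inhibition plus 3 SD, computed separately per campaign, cut at about 18% in these data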;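 further: inhibitors lower polarization as less probe binds the enzyme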
PME-1 inh: PME-1 (human) inhibition | recombinant PME-1, FP-Rh probe fluorescence polarization | inhibition, % at 5.9 µM | 0.53% of 320,000 active;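 active means inhibition above the campaign mean of all compounds plus 3 SD, cut at about 26% in these data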;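 further: competitive labeling of PME-1 active site by serine hydrolase directed probe; 0% = PME-1 with DMSO and 100% = wells lacking PME-1 enzyme; inhibitors block probe labeling so polarization falls and inhibition rises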
LYPLA2 counter: LYPLA2 (human) inhibition in PME1 counter-screen | O95372 | AID 2177 | 0.38% of 320,000 active | inhibition, % at 5.9 µM | recombinant LYPLA2, FP-Rh probe fluorescence polarization;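 active means inhibition above the screen-wide mean plus 3 SD, limit set per campaign, cut at about 26% in these data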;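 further: 0% = LYPLA2 with DMSO and 100% = wells lacking LYPLA2 enzyme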
Target sequence (O95372 whole entry, looked up): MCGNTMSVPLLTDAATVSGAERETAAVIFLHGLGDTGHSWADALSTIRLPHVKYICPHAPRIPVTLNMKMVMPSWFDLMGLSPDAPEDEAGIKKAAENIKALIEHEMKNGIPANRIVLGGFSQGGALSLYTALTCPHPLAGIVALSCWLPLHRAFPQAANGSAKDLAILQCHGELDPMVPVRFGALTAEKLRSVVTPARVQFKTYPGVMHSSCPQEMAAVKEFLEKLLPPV
RBBP9 inh: human RBBP9 hydrolase inhibition; AID 1515; recombinant RBBP9, FP-Rh probe fluorescence polarization; O75884; inhibition, % at 7.94 µM; 0.2% of 220,000 active;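 active means inhibition above the campaign mean of all tested compounds plus 3 SD, cut at about 14% in these data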;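 further: plate controls were DMSO wells with RBBP9 for no effect and wells lacking RBBP9 protein for full effect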
Target sequence (O75884 whole entry, looked up): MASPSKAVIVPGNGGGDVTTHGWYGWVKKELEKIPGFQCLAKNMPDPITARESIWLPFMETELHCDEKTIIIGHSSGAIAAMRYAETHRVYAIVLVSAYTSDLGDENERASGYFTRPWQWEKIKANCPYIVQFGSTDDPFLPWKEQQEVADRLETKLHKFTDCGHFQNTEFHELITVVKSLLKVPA
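Controls: DMSO-treated enzyme wells and wells lacking RBBP9 | Material: RBBP9 protein | Technique: Fluorescence polarization | Replication: Single well per compound, no replicates | Buffer or medium: Tris-NaCl-Pluronic buffer, pH 8.0 | Timing: 30 min compound preincubation, 45 min probe labeling, 25 °C | Read-out basis: Percent inhibition from mP, scaled between DMSO and no-protein wells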
LYPLA1 inh: blocks human lysophospholipase 1, a PME1 counter-screen; O75608; recombinant LYPLA1, FP-Rh probe fluorescence polarization; inhibition, % at 5.9 µM; 0.16% of 320,000 active;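 active means inhibition above the mean of all tested compounds plus 3 SD, set per campaign, cut at about 14% in these data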;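 further: inhibitors block serine hydrolase probe labeling of LYPLA1 so polarization falls; 0% = enzyme with DMSO and 100% = wells lacking LYPLA1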
Target sequence (O75608 whole entry, looked up): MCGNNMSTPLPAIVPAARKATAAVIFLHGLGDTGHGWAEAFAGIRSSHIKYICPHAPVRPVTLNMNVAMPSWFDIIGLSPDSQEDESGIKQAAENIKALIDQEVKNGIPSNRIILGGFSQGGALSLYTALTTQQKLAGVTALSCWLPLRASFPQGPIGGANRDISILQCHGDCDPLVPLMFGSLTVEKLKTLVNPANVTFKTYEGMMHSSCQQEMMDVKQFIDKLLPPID
Fam108b confirm: confirmation of mouse Fam108b serine hydrolase inhibitors | shares compounds with Fam108B counter | recombinant Fam108b, FP-Rh probe fluorescence polarization | inhibition, % at 9.51 µM | 44% of 930 active;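 active means inhibition above a limit from the primary screen, the mean over all compounds plus 3 SD, cut at about 19% in these data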;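 further: 0% = median of active Fam108b wells and 100% = catalytically dead S170A mutant; inhibitors free the probe so polarization falls as inhibition rises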
Fam108b inh: inhibits mouse Fam108b in gel-based ABPP | 44% of 260 active | shares compounds with Fam108B counter | AID 588649 | recombinant Fam108b, fluorophosphonate probe | inhibition, % at 20 µM; in the data active means inhibition above about 40%
* marks the source's active call; other numbers are inactive results; x = no result shown. A selection: hits, their analogues and other compounds. The true share with any hit is near 0.99%.

SMILES | Fam108B counter | PME-1 inh | LYPLA2 counter | RBBP9 inh | LYPLA1 inh | Fam108b confirm | others
CCN(CC)c1ccc(NC(=O)c2cc3c(OC)cccc3[nH]2)cc1 | 20.6* | 19.6 | 5.7 | x | -7.4 | 3.1
O=C(O)c1cc(NC(=O)c2ccc(Cl)c([N+](=O)[O-])c2)cc(C(=O)O)c1 | -2.3 | -4.0 | 0.6 | -8.0 | 0.2 | x
O=C(Nc1cccc(C(F)(F)F)c1)c1ccc2nc(-c3ccco3)c(-c3ccco3)nc2c1 | 52.4* | 30.1* | -11.0 | -16.6 | -13.6 | 6.2
COc1ccccc1NCCC(=O)O | -3.5 | -0.9 | -2.4 | 0.1 | 3.0 | x
CC1=NN(c2cccc(C(=O)O)c2)C(=O)/C1=C\C=C\c1ccco1 | 24.4* | -6.8 | -4.2 | 1.5 | 1.2 | 29.4*
CC1=NN(c2ccccc2)C(=O)/C1=C/C=C/c1ccccc1 | 6.9 | 16.2 | 1.9 | 10.5 | -2.2 | x
CC(=O)Nc1cccc(C(=O)N/N=C/c2ccc(F)cc2)c1 | 1.7 | 2.1 | -2.2 | -7.1 | 0.5 | x
CCCn1c(SCC(=O)N2CCOCC2)nnc1-c1ccncc1 | -2.9 | 6.3 | 4.8 | x | -3.2 | x
O=C(Nc1ccc(-c2csc(Nc3ccc(Cl)cc3)n2)cc1)c1cc([N+](=O)[O-])cc(C(F)(F)F)c1 | 29.4* | 8.5 | -9.1 | x | -17.3 | -5.2
CSC1=NSC2=NC(=O)/C(=C/c3coc4ccc(O)cc4c3=O)C(=N)N12 | 27.7* | -5.2 | -10.3 | -3.9 | -10.4 | 16.9
O=C(O)CCN1C(=O)c2ccc(Oc3ccc4c(c3)C(=O)N(CCC(=O)O)C4=O)cc2C1=O | -2.5 | -5.6 | 7.4 | -8.8 | 1.9 | x
O=C(Nc1cccc(C(F)(F)F)c1)Nc1ccc(N2CCCC2)c(S(=O)(=O)Nc2ccccc2Cl)c1 | 35.5* | 20.0 | 4.9 | 0.7 | -13.1 | 31.7* | Fam108b inh=95.0*
Cc1ccc(OCCN2C(=O)OC(C)(C)C2(C)O)cc1 (stereo not drawn) | -0.3 | -5.1 | 4.4 | -3.8 | 1.6 | x
C[C@@H](O)[C@H]1C(=O)N2C(C(=O)O)=C(S[C@@H]3CN[C@H](C(=O)N(C)C)C3)[C@H](C)[C@H]12 | -5.5 | -2.2 | -4.7 | x | -0.2 | x
CNC(=S)N(CCCO)Cc1cc2cc3c(cc2[nH]c1=O)OCO3 | 2.2 | -3.5 | -2.0 | x | -0.5 | x
COc1ccccc1NS(=O)(=O)c1cc(NC(=O)Nc2ccc(Cl)cc2Cl)ccc1N1CCCCC1 | -0.5 | -12.3 | -19.9 | -1.6 | -7.2 | x
O=C1C(=O)c2ccc(-c3ccccc3)cc2-c2ccccc21 | 54.4* | 16.0 | 14.2 | 2.4 | -4.3 | 69.3* | Fam108b inh=15.0
CC1CCN(C(=O)CNC(=O)CNS(=O)(=O)c2ccccc2)CC1 | -3.6 | -2.5 | 8.1 | x | -1.3 | x
CC1=NN(C(N)=S)C(=O)C1N=Nc1c(Br)cc(Br)cc1Br (stereo not drawn) | 29.5* | 8.9 | 5.1 | x | -0.8 | 33.4* | Fam108b inh=35.0
O=c1ccc2cc(S(=O)(=O)N3CCN(c4ccc(Cl)cc4)CC3)ccc2o1 | -0.1 | 0.9 | 1.4 | x | -6.6 | x
NNc1nc2c(-c3ccc(Cl)cc3)nnn2c2ccccc12 | 54.9* | -16.3 | -10.0 | 0.7 | -11.2 | 64.8* | Fam108b inh=0.0
C[C@H](NC(=O)OC(C)(C)C)c1nnc(SCC(=O)Nc2cccc(Cl)c2)o1 | -1.4 | 3.7 | -1.0 | x | -3.5 | x
O=[N+]([O-])c1cc(Br)c(O)c(C=Nc2ccc(N3CCOCC3)cc2)c1 | 5.9 | -2.0 | 6.4 | -2.1 | -1.0 | x
CCN(CC)c1nc(N)c2c(N)n(-c3ccccc3C)c(=S)c(C#N)c2c1C#N | 20.2* | 10.3 | 10.2 | 2.6 | 2.7 | 7.2
CCCNC(=O)C1CCN(S(=O)(=O)c2cccs2)CC1 | 0.5 | 4.2 | -0.5 | -2.7 | 0.9 | x
SMILES | Fam108B counter | PME-1 inh | LYPLA2 counter | RBBP9 inh | LYPLA1 inh | Fam108b confirm | others
CCOC(=O)c1c(NC(=O)/C=C/c2ccc3c(c2)OCO3)sc(C)c1CC | 81.6* | -29.9 | -10.8 | -13.3 | -5.1 | -7.0
Cc1ccc(-n2cc(CNCC3CC(=O)N(C4CC4)C3)c(-c3cccc(C)c3)n2)cc1 (stereo not drawn) | 4.3 | 1.3 | 3.7 | 1.2 | 2.0 | x
O=C(Nc1ccc(-c2csc(Nc3ccccc3)n2)cc1)c1ccccc1 | 4.8 | 6.8 | -3.1 | x | -5.8 | x
COc1cc(/C=N/Nc2nc(-c3ccc(S(=O)(=O)N(C)C)cc3)cs2)ccc1O | 20.6* | 28.0* | -1.4 | 5.2 | -7.2 | 8.6
NNc1nc2c(-c3ccc(F)cc3)nnn2c2ccccc12 | 25.7* | 5.2 | -17.7 | -3.7 | -11.4 | 9.3
Nc1ccc(N)c(C(=O)O)c1 | 56.9* | 3.8 | 12.5 | x | 7.4 | 45.0* | Fam108b inh=0.0
O=C(Nc1ccc2c(c1)OCO2)N1CCCC1 | 0.6 | 4.0 | -5.2 | -0.8 | -3.7 | x
CCCCn1c(/C=C/c2ccco2)nc2ccccc21 | -6.3 | -6.4 | -2.1 | 0.0 | -9.9 | x
CC1=NN(c2ccccc2)C(=O)C1N=Nc1ccc(C)cc1 (stereo not drawn) | -2.1 | -1.8 | 0.6 | -0.2 | 0.6 | x
CC(C)OC(=O)c1cccnc1N1CCN(c2cccc(Cl)c2)CC1 | -1.2 | -2.0 | 3.9 | -9.0 | -0.8 | x
COc1ccc(Cl)cc1NC(=O)CCc1nnc2ccc(N3CCC4(CC3)OCCO4)nn12 | -0.2 | 3.2 | 6.2 | x | 5.1 | x
O=C(Cc1cccc2ccccc12)Nc1nc(-c2cccc([N+](=O)[O-])c2)cs1 | 19.6* | 14.0 | -18.5 | -2.1 | -18.9 | 8.9
CCCCCC1CC(CC(=O)NC(=S)Nc2ccc([N+](=O)[O-])cc2)C(=O)O1 (stereo not drawn) | -1.6 | 3.2 | 9.3 | -14.0 | -0.4 | x
C(=N\Nc1nc(-c2cccnc2)nc2ccccc12)/c1ccccc1 | -0.8 | -15.2 | -9.7 | -4.6 | -6.4 | x
Nc1ccc2c(c1)C(=O)c1ccccc1-2 | 0.7 | -1.7 | 1.5 | x | 0.2 | x
CCCCn1c(=O)[nH]c2nc3cc(N)ccc3nc2c1=O | 8.9 | 22.8 | 15.9 | 2.0 | 8.0 | x
Cc1cc(N/N=C/c2cccc(Cl)c2)nc(-n2nc(C)cc2C)n1 | -2.3 | -5.0 | 5.5 | -5.8 | 0.5 | x
O=C(Nc1ccc(-c2nc3ccccc3o2)cc1)c1ccc(N2CCOCC2)c([N+](=O)[O-])c1 | 19.5* | -2.6 | -7.8 | -4.0 | -8.4 | 1.3
CC1=Nc2ccccc2/C1=C\c1sc(Nc2ccc(C)cc2)nc1O | 23.0* | 51.9* | -2.2 | -0.9 | -3.0 | 5.2
O=C(Nc1ccc(S(=O)(=O)Nc2nccs2)cc1)c1ccc(=O)[nH]c1 | 18.4* | -19.1 | 0.2 | -4.7 | -4.0 | 9.6
COc1ccc(Cn2c(O)c(C=Nc3ccc(O)cc3)c3ccccc3c2=O)cc1 | 30.7* | 21.2 | 3.3 | -5.1 | 4.0 | 18.1
CCOc1ccc(-c2csc(/C(C#N)=C\c3ccc(O)c([N+](=O)[O-])c3)n2)cc1 | 25.0* | 25.8 | 10.6 | 0.2 | 5.5 | 5.8
Cc1ccccc1/C=N/Nc1ccnc2cc(Cl)ccc12 | 3.6 | 11.2 | -5.5 | -6.7 | -2.5 | x
O=C(NN=Cc1ccc(O)cc1)c1cccc(NN=Cc2ccc(O)cc2)c1 | x | x | x | x | x | x | Fam108b inh=95.0*
O=C(Nc1cccc(-c2csc(Nc3ccc(Cl)cc3)n2)c1)c1cccc(C(F)(F)F)c1 | 26.8* | 4.2 | -13.8 | x | -22.5 | -14.3
O=S(=O)(c1cc(O)ccc1O)c1cccc2c(S(=O)(=O)c3cc(O)ccc3O)cccc12 | 36.3* | 13.6 | -3.0 | x | -10.3 | 31.6* | Fam108b inh=55.0*

Screening results deposited in PubChem by The Scripps Research Institute Molecular Screening Center.
